Results as given in ChEMBL document CHEMBL3351352, “Discovery of a novel series of potent MK2 non-ATP competitive inhibitors using 1,2-substituted azoles as cis-amide isosteres” (Bioorg Med Chem Lett, 2014).
One block for each compound: values may come before it. Activity calls are given as the source filed them. The rule behind the calls is not given here.

Experiments:
THP-1 = assay: Inhibition of LPS-induced TNFalpha production in human THP1 cells pre-incubated for 30 mins before LPS challenge measured 3 hrs after LPS addition
[1] = Protein binding in human plasma; assay type: ADME, cell-free; conditions: read-out: PPB (converted)
[2] = Permeability in human Caco2 cells; assay type: ADME, cell-based; conditions: Caco-2, read-out: permeability
[3] = target: Serine/threonine-protein kinase PLK3 (Homo sapiens, UniProt Q9H4B4); assay: Inhibition of PLK3 (unknown origin)
[4] = target: Interleukin-1 receptor-associated kinase 4 (Homo sapiens, UniProt Q9NWZ3); assay: Inhibition of IRAK4 (unknown origin)
Ephrin type-B receptor 4 = Ephrin type-B receptor 4 (Homo sapiens, UniProt P54760); assay: Inhibition of EPHB4 (unknown origin)
[5] = target: Hepatocyte growth factor receptor (Homo sapiens, UniProt P08581); assay: Inhibition of MET (unknown origin)
[6] = target: RAC-alpha serine/threonine-protein kinase (Homo sapiens, UniProt P31749); assay: Inhibition of AKT1 (unknown origin)
[7] = target: Protein kinase C alpha type (Homo sapiens, UniProt P17252); assay: Inhibition of PKCA (unknown origin)
[8] = AUC (0 to 6 hrs) in Sprague-Dawley rat at 10 mg/kg, po; assay type: ADME, organism-based; set-up: time < 6 hr, dose 10 mg/kg, route oral; conditions: plasma
Method in brief: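 Sprague–Dawley rats were dosed orally with the compound in 20% HPBCD vehicle. AUC was calculated over 0 to 6 h.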

[9] = target: Receptor-type tyrosine-protein kinase FLT3 (Homo sapiens, UniProt P36888); assay: Inhibition of FLT3 (unknown origin)
[10] = target: Calcium/calmodulin-dependent protein kinase type IV (Homo sapiens, UniProt Q16566); assay: Inhibition of CAMK4 (unknown origin)
[11] = target: Rho-associated protein kinase 2 (Homo sapiens, UniProt O75116); assay: Inhibition of ROCK2 (unknown origin)
[12] = target: Mitogen-activated protein kinase 1 (Homo sapiens, UniProt P28482); assay: Inhibition of ERK2 (unknown origin)
[13] = target: Serine/threonine-protein kinase Nek2 (Homo sapiens, UniProt P51955); assay: Inhibition of NEK2 (unknown origin)
Serine/threonine-protein kinase Nek2, sequence (P51955 whole entry): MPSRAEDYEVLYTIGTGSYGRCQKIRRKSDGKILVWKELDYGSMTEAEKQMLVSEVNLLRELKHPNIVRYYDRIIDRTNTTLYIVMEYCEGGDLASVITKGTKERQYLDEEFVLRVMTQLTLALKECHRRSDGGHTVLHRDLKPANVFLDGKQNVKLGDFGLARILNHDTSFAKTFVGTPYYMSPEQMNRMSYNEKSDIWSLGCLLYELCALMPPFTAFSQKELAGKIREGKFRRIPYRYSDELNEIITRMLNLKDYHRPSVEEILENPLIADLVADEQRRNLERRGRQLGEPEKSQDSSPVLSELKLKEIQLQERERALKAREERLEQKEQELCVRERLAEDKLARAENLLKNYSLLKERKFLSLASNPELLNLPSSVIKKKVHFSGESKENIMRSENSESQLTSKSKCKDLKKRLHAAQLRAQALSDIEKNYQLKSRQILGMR

[14] = target: Glycogen synthase kinase-3 beta (Homo sapiens, UniProt P49841); assay: Inhibition of GSK3B (unknown origin)
Glycogen synthase kinase-3 beta, sequence (P49841 whole entry): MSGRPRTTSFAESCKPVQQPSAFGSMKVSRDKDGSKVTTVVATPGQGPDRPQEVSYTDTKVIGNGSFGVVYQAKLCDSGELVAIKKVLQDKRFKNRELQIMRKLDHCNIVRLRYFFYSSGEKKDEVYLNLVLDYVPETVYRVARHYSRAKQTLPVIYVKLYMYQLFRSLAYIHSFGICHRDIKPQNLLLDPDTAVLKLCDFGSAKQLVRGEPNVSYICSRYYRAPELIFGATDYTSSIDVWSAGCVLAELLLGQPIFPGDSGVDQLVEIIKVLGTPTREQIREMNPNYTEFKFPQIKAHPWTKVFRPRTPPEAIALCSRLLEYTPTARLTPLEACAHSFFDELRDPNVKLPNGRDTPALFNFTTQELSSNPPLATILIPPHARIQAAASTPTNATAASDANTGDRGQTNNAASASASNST

[15] = target: Epidermal growth factor receptor (Homo sapiens, UniProt P00533); assay: Inhibition of EGFR (unknown origin)
[16] = target: Casein kinase I isoform delta (Homo sapiens, UniProt P48730); assay: Inhibition of CSNK1D (unknown origin)
[17] = target: Serine/threonine-protein kinase Chk1 (Homo sapiens, UniProt O14757); assay: Inhibition of CHK1 (unknown origin)
[18] = target: Testis-specific serine/threonine-protein kinase 2 (Homo sapiens, UniProt Q96PF2); assay: Inhibition of TSSK2 (unknown origin)
Testis-specific serine/threonine-protein kinase 2, sequence (Q96PF2 whole entry): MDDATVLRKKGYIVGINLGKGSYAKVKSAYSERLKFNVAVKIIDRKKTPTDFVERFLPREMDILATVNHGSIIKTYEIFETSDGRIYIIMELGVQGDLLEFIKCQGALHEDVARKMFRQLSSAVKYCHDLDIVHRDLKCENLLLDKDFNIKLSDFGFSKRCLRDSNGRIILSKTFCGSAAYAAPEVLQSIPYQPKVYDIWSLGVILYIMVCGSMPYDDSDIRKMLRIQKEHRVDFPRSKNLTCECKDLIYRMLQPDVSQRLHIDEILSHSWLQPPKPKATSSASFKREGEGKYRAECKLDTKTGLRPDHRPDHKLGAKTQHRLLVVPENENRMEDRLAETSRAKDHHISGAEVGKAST

[19] = target: T1, MAP kinase-activated protein kinase 2 (Homo sapiens, UniProt P49137); assay: Non-ATP competitive inhibition of MK2 (unknown origin) incubated for 30 mins in presence of 1 uM and 100 uM ATP by MK2 IMAP assay
Method in brief: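 Inhibitor, ATP and MK2 (final 50 pM) were preincubated 30 min. TAMRA-labelled peptide (final 100 nM) was added for 30 min; final DMSO was 1%. Progressive binding reagent stopped the reaction (30 min); read at ex 530/em 580 nm. Values are means of duplicates or triplicates.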
Target sequence in this assay (P49137 whole entry, looked up): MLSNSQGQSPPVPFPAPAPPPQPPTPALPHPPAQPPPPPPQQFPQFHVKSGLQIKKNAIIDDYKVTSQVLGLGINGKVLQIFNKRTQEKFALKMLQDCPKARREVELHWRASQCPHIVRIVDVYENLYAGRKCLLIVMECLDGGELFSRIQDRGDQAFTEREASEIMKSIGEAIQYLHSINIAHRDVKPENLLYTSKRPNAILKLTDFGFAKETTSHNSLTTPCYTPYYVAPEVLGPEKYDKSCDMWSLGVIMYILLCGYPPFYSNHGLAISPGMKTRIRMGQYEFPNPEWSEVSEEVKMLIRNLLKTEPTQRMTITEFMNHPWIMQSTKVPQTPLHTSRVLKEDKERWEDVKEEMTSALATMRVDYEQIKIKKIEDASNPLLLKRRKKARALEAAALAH

[20] = target: Insulin-like growth factor 1 receptor (Homo sapiens, UniProt P08069); assay: Inhibition of IGF1R (unknown origin)
Insulin-like growth factor 1 receptor, sequence (P08069 31-736 limits assumed): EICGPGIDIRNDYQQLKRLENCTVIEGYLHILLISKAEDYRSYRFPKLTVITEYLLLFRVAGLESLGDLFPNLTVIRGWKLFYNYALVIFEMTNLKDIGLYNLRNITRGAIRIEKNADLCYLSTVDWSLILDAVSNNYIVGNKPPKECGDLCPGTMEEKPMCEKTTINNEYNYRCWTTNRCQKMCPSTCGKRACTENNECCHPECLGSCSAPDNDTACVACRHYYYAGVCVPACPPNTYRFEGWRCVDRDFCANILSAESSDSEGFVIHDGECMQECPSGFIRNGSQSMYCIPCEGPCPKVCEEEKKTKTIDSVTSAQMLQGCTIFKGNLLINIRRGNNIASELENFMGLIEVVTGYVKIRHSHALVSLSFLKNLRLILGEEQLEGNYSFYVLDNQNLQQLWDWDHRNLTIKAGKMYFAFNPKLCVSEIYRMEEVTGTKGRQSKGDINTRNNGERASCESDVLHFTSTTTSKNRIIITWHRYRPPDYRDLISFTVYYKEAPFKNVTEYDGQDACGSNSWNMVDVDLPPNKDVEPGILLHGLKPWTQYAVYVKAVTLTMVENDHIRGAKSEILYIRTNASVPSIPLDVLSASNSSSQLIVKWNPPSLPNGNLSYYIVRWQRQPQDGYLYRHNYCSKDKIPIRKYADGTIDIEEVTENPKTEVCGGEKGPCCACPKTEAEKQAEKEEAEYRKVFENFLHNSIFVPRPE
Insulin-like growth factor 1 receptor, sequence (P08069 741-1367 limits assumed): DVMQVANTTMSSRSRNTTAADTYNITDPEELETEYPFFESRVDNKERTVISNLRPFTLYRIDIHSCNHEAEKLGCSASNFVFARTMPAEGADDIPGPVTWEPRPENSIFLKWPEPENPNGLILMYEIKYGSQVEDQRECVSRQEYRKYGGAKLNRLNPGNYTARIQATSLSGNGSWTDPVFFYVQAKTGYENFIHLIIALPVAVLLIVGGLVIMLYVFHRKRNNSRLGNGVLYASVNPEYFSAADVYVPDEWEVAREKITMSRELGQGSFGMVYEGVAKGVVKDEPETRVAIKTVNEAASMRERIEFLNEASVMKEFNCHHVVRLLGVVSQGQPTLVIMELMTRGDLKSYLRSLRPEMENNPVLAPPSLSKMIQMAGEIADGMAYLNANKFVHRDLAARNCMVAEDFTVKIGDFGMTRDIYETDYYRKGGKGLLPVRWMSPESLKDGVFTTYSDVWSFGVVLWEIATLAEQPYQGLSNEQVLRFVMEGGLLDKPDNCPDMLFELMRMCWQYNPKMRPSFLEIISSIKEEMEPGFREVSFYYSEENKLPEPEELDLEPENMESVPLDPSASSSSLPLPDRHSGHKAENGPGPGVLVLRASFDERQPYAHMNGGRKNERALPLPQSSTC

[21] = target: Ribosomal protein S6 kinase alpha-3 (Homo sapiens, UniProt P51812); assay: Inhibition of RSK2 (unknown origin)
Ribosomal protein S6 kinase alpha-3, sequence (P51812 whole entry): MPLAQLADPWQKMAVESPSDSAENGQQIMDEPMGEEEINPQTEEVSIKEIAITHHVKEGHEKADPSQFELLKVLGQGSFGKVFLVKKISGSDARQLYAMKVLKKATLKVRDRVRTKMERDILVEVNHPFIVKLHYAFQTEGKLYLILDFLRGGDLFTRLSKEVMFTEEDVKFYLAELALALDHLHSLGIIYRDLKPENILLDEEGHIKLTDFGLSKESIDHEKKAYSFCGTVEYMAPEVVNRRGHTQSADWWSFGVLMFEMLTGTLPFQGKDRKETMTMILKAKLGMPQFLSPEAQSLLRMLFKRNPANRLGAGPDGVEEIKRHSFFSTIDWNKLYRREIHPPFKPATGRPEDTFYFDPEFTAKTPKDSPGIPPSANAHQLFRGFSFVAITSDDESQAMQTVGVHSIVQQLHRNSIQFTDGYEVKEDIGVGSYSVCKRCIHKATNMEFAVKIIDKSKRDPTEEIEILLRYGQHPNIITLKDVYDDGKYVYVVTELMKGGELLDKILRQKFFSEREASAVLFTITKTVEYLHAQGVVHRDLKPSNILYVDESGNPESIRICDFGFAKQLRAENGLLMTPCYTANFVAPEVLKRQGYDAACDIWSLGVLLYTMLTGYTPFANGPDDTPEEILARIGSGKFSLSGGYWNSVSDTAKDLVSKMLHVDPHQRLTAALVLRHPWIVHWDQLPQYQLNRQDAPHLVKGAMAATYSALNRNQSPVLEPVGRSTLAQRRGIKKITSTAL

[22] = target: Cyclin-dependent kinase 2 (Homo sapiens, UniProt P24941); assay: Inhibition of CDK2 (unknown origin)
[23] = target: Serine/threonine-protein kinase 3 (Homo sapiens, UniProt Q13188); assay: Inhibition of MST2 (unknown origin)
[24] = target: T1, MAP kinase-activated protein kinase 2; assay: Inhibition of MK2 in human THP1 cells assessed as reduction in LPS-induced HSP27 Ser78 phosphorylation after 60 mins; assay type: cell-based, THP-1
Target sequence in this assay (P49137 whole entry): as the sequence (P49137 whole entry, looked up) above

[25] = target: T1, MAP kinase-activated protein kinase 2; assay: Inhibition of MK2 (unknown origin) incubated for 30 mins by MK2 IMAP assay
Target sequence in this assay (P49137 whole entry): as the sequence (P49137 whole entry, looked up) above

[26] = target: Inhibitor of nuclear factor kappa-B kinase subunit beta (Homo sapiens, UniProt O14920); assay: Inhibition of IKKB (unknown origin)
[27] = target: Vascular endothelial growth factor receptor 2 (Homo sapiens, UniProt P35968); assay: Inhibition of KDR (unknown origin)
[28] = target: Tyrosine-protein kinase Lck (Homo sapiens, UniProt P06239); assay: Inhibition of LCK (unknown origin)
Tyrosine-protein kinase Lck, sequence (P06239 whole entry): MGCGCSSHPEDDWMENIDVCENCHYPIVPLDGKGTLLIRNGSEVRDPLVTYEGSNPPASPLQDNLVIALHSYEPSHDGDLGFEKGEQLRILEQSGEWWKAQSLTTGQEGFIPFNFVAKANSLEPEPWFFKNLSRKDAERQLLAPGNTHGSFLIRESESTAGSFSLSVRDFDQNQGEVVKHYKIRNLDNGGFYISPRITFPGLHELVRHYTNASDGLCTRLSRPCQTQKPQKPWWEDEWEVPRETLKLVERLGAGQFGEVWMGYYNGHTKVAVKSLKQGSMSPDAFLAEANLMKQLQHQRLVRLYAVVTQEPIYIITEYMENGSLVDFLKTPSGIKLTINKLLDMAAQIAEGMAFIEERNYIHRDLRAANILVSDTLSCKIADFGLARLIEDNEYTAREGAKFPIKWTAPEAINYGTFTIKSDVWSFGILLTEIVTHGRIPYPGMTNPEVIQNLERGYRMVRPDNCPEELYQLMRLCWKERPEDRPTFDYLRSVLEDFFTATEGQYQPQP

[29] = target: Tyrosine-protein kinase JAK2 (Homo sapiens, UniProt O60674); assay: Inhibition of JAK2 (unknown origin)

IC50 (THP-1): 1.49 µM | fraction unbound [1]: 0.016 | Papp [2]: < 0.1 ×10⁻⁶ cm/s
Compound: O=C1c2oc(-c3ccc(Cl)cc3)cc2Cc2cc(N3CCNCC3)ccc2N1Cc1ccccc1-c1cncnc1

IC50 [3]: > 30 µM | IC50 [4]: > 30 µM | IC50 (THP-1): 0.8 µM | IC50 (Ephrin type-B receptor 4): > 30 µM | fraction unbound [1]: 0.028 | IC50 [5]: > 30 µM | IC50 [6]: > 15 µM | IC50 [7]: > 30 µM | AUC(0-t) at 6 h [8]: 13.3 µM·h | IC50 [9]: > 30 µM | IC50 [10]: > 30 µM | IC50 [11]: > 20 µM | IC50 [12]: > 30 µM | IC50 [13]: > 30 µM | IC50 [14]: > 30 µM | IC50 [15]: > 30 µM | IC50 [16]: > 30 µM | IC50 [17]: > 30 µM | IC50 [18]: > 30 µM | inhibition [19]: Active | IC50 [20]: > 30 µM | IC50 [21]: > 30 µM | IC50 [22]: > 30 µM | IC50 [23]: > 30 µM | IC50 [24]: 2.14 µM | IC50 [25]: 0.0255 µM | IC50 [26]: > 30 µM | Papp [2]: 5 ×10⁻⁶ cm/s | IC50 [27]: > 30 µM | IC50 [28]: > 30 µM | IC50 [29]: > 30 µM
Compound: Clc1ccc(-c2ccc(-c3nccn3-c3ccc(N4CCNCC4)cc3)o2)cc1
